MBD2 inh – inhibitors of MBD2 binding to methylated DNA, primary screen, biochemical, TR-FRET, DNA-binding domain, human. Methyl-CpG-binding domain protein 2 (Homo sapiens), Q9UBB5. MBD2 binding to methylated oligonucleotide. inhibition, % at 4.4 µM. 0.31% of 370,000 active. AID 686964, 2013; in the data active = inhibition above about 13%
Target sequence (Q9UBB5 whole entry, looked up, the tested form may be a part): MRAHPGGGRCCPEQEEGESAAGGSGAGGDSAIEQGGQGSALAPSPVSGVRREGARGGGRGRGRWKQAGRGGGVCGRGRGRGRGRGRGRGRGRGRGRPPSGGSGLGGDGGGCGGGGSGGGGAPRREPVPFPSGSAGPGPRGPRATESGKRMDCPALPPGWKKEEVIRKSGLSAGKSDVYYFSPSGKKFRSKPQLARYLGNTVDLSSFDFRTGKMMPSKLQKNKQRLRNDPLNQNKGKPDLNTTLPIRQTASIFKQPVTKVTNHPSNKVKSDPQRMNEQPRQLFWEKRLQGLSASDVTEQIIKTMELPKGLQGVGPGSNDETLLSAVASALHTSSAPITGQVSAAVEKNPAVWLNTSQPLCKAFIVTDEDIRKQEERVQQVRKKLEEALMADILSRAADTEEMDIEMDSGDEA
Pemphigus Ab inh – inhibitors of pemphigus antibody binding to DSG3, primary screen, biochemical, bead-based, flow cytometry, scFv-GFP. Desmoglein-3 (Homo sapiens), P32926. DSG3-coupled beads, scFv-anti-DSG3-GFP binding; hits give low values. binding (percent of control), % at 10 µM. 0.48% of 310,000 active. AID 588358, 2011;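 active = binding more than 3 SD below its plate's average and above zero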;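 also: hits lower antibody fragment binding to DSG3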
DNMT1 block – human DNMT1 methyltransferase inhibitors, primary screen, biochemical, molecular beacon, fluorescence, HinP1I cleavage, uHTS; DNA (cytosine-5)-methyltransferase 1 (Homo sapiens), P26358; 0.83% of 360,000 active; AID 588458, 2011; inhibition (reported as % activation of signal), % at 10 µM; in the data active = inhibition above about 50%
NS3 helicase inh – inhibitors of HCV NS3 helicase, primary screen, biochemical, Cy5 molecular beacon fluorescence; Hepatitis C virus NS3 helicase; NS3 helicase DNA unwinding; inhibition, % at 10.9 µM; 0.56% of 290,000 active;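 active = inhibition above the mean of all tested compounds plus 3 SD, set per campaign, cut at about 35% in these data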
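Material: hepatitis C virus NS3 helicase domain fragment enzyme; measured by: Cy5 fluorescence, 0 and 60 min reads; control set: DMSO and thioflavine S; incubation: 60 min unwinding reaction at 25 °C after ATP addition; read-out basis: % inhibition from 60/0 min fluorescence ratio, DMSO 0%, thioflavine S 100%; repeats: singlicate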
SUMO1 PPI mod – modulators of SUMO1 protein-protein interactions, primary screen, biochemical, uHTS; Small ubiquitin-related modifier 1 (Homo sapiens), P63165; SUMO1 binding to a labelled peptide, TR-FRET, 1 h; inhibition, % at 20 µM; 0.33% of 360,000 active; AID 602429, 2012; in the data active = inhibition above about 37%
Target sequence (P63165 whole entry, looked up): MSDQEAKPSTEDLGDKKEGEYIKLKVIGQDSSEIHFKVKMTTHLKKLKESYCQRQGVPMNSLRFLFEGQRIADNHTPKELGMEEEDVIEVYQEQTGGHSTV
UHRF1 MBD2 ctr – UHRF1 methylated DNA binding inhibitors, primary screen, counter-screen for MBD2 inhibitor project, biochemical, TR-FRET, human UHRF1, single concentration; E3 ubiquitin-protein ligase UHRF1 (Homo sapiens), Q96T88; UHRF1 binding to methylated oligo; inhibition, % at 4.4 µM; 0.75% of 370,000 active; AID 687016, 2013; in the data active = inhibition above about 21%;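 also: UHRF1 SRA domain binding a hemimethylated CpG hairpin DNA probe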
Each line names hits and unclear results; the compound was inactive in the other large screens; ! = repeats disagree. In the library only some 2.5% were active in any assay of this set; here they are far more common.

O=[N+]([O-])c1cc(C(F)(F)F)ccc1NC1CCN(Cc2ccccc2)C1 (stereo not given)	none
CCOC(=O)c1nn(-c2ccccc2)c(=O)c2c(N)scc12	none
CNC(=O)c1ccsc1NC(=O)CN1C(=O)CCC1=O	none (no result: NS3 helicase inh)
Cc1ccc(Cc2c(-c3ccccc3)nc3c4ccccc4ccn23)cc1	none (no result: Pemphigus Ab inh, DNMT1 block, NS3 helicase inh)
CCCCOC(=O)c1nc(Cl)c(Cl)c(N)c1Cl	none
O=C(NCCCCc1ccccc1)Nc1ccc(F)cc1F	Pemphigus Ab inh 92.4
COc1ccc(NC(=O)CCn2c(=S)[nH]c3ccccc3c2=O)cc1OC	Pemphigus Ab inh 63
Cc1cc2cc(C)c(NCCNC(=O)c3cccs3)nc2cc1C	SUMO1 PPI mod 49.9
N#C/C(=C/c1cccn1-c1cccc(C(=O)O)c1)c1ccc(Cl)cc1	DNMT1 block 80
Brc1ccc(-c2nc3ccc(Br)cn3c2Cc2ccccc2)cc1	UHRF1 MBD2 ctr 21 (no result: Pemphigus Ab inh, NS3 helicase inh)
COc1ccc(-c2nc3cc([N+](=O)[O-])ccc3o2)cc1	UHRF1 MBD2 ctr 20.9
O=C(O)CC1=C(Nc2ccccc2)C(=O)N(c2ccccc2)C1c1ccc(F)cc1 (stereo not given)	none
Cc1cc(NC(=O)CSc2ncnc3sccc23)no1	none
CCN(CC(=O)Nc1ccc(NC(C)=O)cc1)C(=O)c1ccc(N(C)S(=O)(=O)c2ccc(C)cc2)cc1	UHRF1 MBD2 ctr 42 (no result: NS3 helicase inh)
O=C(CSc1nc(-c2ccccc2)cs1)NC(=O)NCc1ccco1	none
CSc1nc(C)c2c(n1)N(c1ccc(F)cc1)CC2	none
CCOC(=O)c1cc2c(C)nn(-c3ccccc3)c2s1	Pemphigus Ab inh -30
Cc1nc(N(C)C)c2sc(=S)n(C)c2n1	UHRF1 MBD2 ctr 27.4
COc1cccc(NC(=S)/C(=C(\[O-])c2ccc(OC(F)F)cc2)[n+]2ccccc2)c1	none
CC(Cc1c[nH]c2ccccc12)C(=O)O (stereo not given)	DNMT1 block 73, UHRF1 MBD2 ctr 23
CCC(C)[C@@H](CN)NCC1(c2ccccc2)CC1 (stereo not given in full)	SUMO1 PPI mod 37.1 (no result: NS3 helicase inh)
COc1cccc(/C(O)=C2/C(=O)C(=O)N(Cc3ccco3)C2c2ccncc2)c1 (stereo not given)	none
Cc1ccc(CNC(=O)C2CC(c3ccccc3C(F)(F)F)=NO2)cc1 (stereo not given)	none (no result: NS3 helicase inh)
Cc1ccc(-c2nc3ccccc3s2)cc1NC(=O)c1cc(-n2cnnc2)ccc1Cl	Pemphigus Ab inh 75.8
Cc1cc(NC(=O)CN2C(=O)NC(C)(c3ccc(Cl)cc3Cl)C2=O)no1 (stereo not given)	none (no result: Pemphigus Ab inh, NS3 helicase inh)
CCN(C(=O)c1cn(C)c(=O)c2cc(OC)c(OC)cc12)c1cc(C)ccc1C	none
COc1ccc(C(=O)Nn2c(CC(C)C)nc3cc(OC)c(OC)cc3c2=O)c(OC)c1	UHRF1 MBD2 ctr 34
O=S(=O)(Cc1ccccc1)Nn1cnnc1	SUMO1 PPI mod 60
COc1ccc(C(=O)/C(=C/N(C)C)S(=O)(=O)c2ccccc2)cc1	UHRF1 MBD2 ctr 55
Cn1c(=O)[nH]c(=O)c2c1nc(N1CCc3ccccc3C1)n2CCSc1nc2ccccc2s1	none
CSc1ccccc1NC(=O)Cc1ccccc1	UHRF1 MBD2 ctr 23
CC(=O)Oc1ccc(/C=C2/C(=O)N(c3ccccc3)N=C2C)cc1	MBD2 inh 24
CCCCCCCCNS(=O)(=O)CCNCc1ccccc1	UHRF1 MBD2 ctr 22.5 (no result: NS3 helicase inh)
Cn1nc(CC(=O)NCc2ccc(F)cc2)c2ccccc2c1=O	SUMO1 PPI mod 46
COc1cc(C(=O)Nc2ccc(Oc3ncnc4sc(-c5ccccc5)cc34)cc2)cc(OC)c1OC	Pemphigus Ab inh -10.0
Cc1cccc(N2CCN(C3=NC(=O)/C(=C\c4cn[nH]c4-c4ccccc4)S3)CC2)c1	none
O=C(NCc1ccccc1)C1CCN(S(=O)(=O)c2cccc3cccnc23)CC1	Pemphigus Ab inh 90
Fc1cccc(Cc2c(-c3ccccc3)nc3c4ccccc4ccn23)c1	UHRF1 MBD2 ctr 21.1 (no result: Pemphigus Ab inh, DNMT1 block, NS3 helicase inh)
CC1CCN(C(=S)NC(=O)c2ccc(C(C)(C)C)cc2)CC1	SUMO1 PPI mod 45
Cc1nc2[nH]c(=S)[nH]c(=O)c2nc1C	none (no result: NS3 helicase inh)
O=S1(=O)C[C@@H](N2CC[C@@H](O)C2)[C@H](COCc2ccccc2)N1	none (no result: Pemphigus Ab inh, NS3 helicase inh)
O=C(CSc1nc2ccccc2s1)NC(=O)NCc1ccco1	none
O=C1CCCC/C1=C/Nc1cccc(C(F)(F)F)c1	UHRF1 MBD2 ctr 23.5
Nc1nonc1C(=O)NCCNCc1ccccc1OCc1ccc(F)cc1	none
CCOC(=O)C1CCN(C(=O)Nc2ccc3nc(-c4ccco4)c(-c4ccco4)nc3c2)CC1	DNMT1 block 112.7, SUMO1 PPI mod 106.1 (no result: MBD2 inh, UHRF1 MBD2 ctr)
CCC(C)(C)C1CCc2[nH]nc(C(=O)NC3CCCCC3)c2C1 (stereo not given)	none (no result: NS3 helicase inh)
Cc1nc2ccc(NC(=O)c3ccc(S(=O)(=O)N(C)c4ccccc4)cc3)cc2s1	UHRF1 MBD2 ctr 26
Cc1cccc(OCc2nnc(SCC(=O)Nc3ccc(C)c(C)c3)o2)c1	Pemphigus Ab inh 65.5
NC(=O)CN1C(=O)/C(=c2\sc3nc(=O)c(Cc4ccccc4)nn3c2=O)c2ccccc21	none
CCC(=O)N1CC2(CC(c3cccc(NC(=O)CC(c4ccccc4)c4ccccc4)c3)=NO2)C[C@H]1C(N)=O (stereo not given in full)	none (no result: NS3 helicase inh)
O=C(CSc1nnnn1-c1ccc(Cl)cc1)NNC(=O)c1ccc([N+](=O)[O-])cc1	none
O=C(Nc1nc(-c2ccco2)c(-c2ccco2)s1)c1ccc(F)cc1F	none (no result: NS3 helicase inh)
O=C(OCc1cn([C@@H]2CN(C(=O)c3cccs3)[C@@H](c3ccccc3)C[C@H]2O)nn1)c1ccccc1	none (no result: NS3 helicase inh)
C/C(=N/NC(=O)C1CC1(c1ccccc1)c1ccccc1)c1ccco1 (stereo not given)	UHRF1 MBD2 ctr 28
CC1CCN(CCCNC(=O)c2cc3c(=O)n(C)c4ccccc4c3n2C)CC1	none
COc1ccc(NC(=O)NC2CCCCCCC2)c(OC)c1	none (no result: MBD2 inh, UHRF1 MBD2 ctr)
Cc1ccc(Cc2c(-c3ccc(C)cc3)nc3cc(C)ccn23)cc1	UHRF1 MBD2 ctr 23 (no result: NS3 helicase inh)
Clc1cccc(Nc2nc(N3CCOCC3)nc(N3CCOCC3)n2)c1	Pemphigus Ab inh 47
C[n+]1c(-c2ccc(C=NNC(=O)c3ccc(C(=O)NN=Cc4ccc(-c5cn6ccccc6[n+]5C)cc4)cc3)cc2)cn2ccccc21	MBD2 inh 23, UHRF1 MBD2 ctr 37 (no result: DNMT1 block, NS3 helicase inh, SUMO1 PPI mod)
Cc1ccn2c(Cc3ccccc3)c(-c3ccc(Br)cc3)nc2c1	none (no result: Pemphigus Ab inh, NS3 helicase inh)

Screens from PubChem.
